Most compounds without a hit are left out; they make up all but 2.9% or so of the library.
HTR1E agonist – 5-HT1E (human) receptor agonism. P28566. CHO 5-HT1E Ga15 NFAT-bla reporter, FRET; 0% DMSO wells, 100% control agonist wells. activation, % at 6 µM. hit rate 0.69% among 65,000;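 active = activation above a set limit, the screen-wide mean activation plus 3 SD, cut at about 8.5% in these data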
Target sequence (P28566 whole entry, looked up): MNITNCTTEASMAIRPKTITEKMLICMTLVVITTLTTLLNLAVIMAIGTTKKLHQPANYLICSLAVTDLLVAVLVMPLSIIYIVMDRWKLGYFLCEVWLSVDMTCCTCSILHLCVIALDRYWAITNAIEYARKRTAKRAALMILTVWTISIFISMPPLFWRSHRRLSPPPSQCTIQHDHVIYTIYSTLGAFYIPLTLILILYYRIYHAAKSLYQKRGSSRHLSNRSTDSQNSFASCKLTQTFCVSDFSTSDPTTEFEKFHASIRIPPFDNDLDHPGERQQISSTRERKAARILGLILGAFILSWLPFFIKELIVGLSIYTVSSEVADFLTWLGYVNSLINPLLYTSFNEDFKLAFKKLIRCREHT
S1P3 agonist – activates the human S1P3 receptor; S1P3 NFAT-BLA reporter cells, agonism, FRET ratio; relative to 1 µM S1P, basal subtracted; hit rate 0.1% among 60,000; activation, % at 4.5 µM; Q99500; AID 373;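 active = activation above the screen-wide mean plus 3 SD, cut at about 4.5% in these data, passing the limit was not always enough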
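Assay system: stable CHO line with human S1P3, Gα16, NFAT-BLA reporter; Detection: FRET β-lactamase substrate fluorescence, excitation 405 nm, 460/535 nm emission ratio, background-subtracted; Read-out: percent activation versus median 1 µM S1P response, basal-subtracted, per plate; Incubation: cells plated overnight, compound 4 h 37 °C, substrate 2 h RT.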
HTR1A agonist – activates the human 5-HT1a serotonin receptor. CHO 5-HT1a Ga15 NFAT-bla reporter, FRET ratio; 0% basal, 100% maximal reference agonist. activation, % at 10 µM. hit rate 0.56% among 65,000;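 active = activation above the screen-wide mean activation plus 3 SD, cut at about 19% in these data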
S1P1 ag-PAM – agonists and agonism potentiators of human S1P1 receptor | hit rate 0.57% among 56,000 | S1P1 CRE-bla cells, forskolin, beta-lactamase FRET, potentiator mode; S1P1 agonist co-added at EC20, 2 nM; 100% = saturating reference agonist, 0% = basal | activation, % at 9.5 µM | P21453;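 active = activation above a cutoff set at the mean activation of all tested compounds plus 3 SD, cut at about 54% in these data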;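 note: forskolin at 4 µM as EC80 and the EC20 agonist is SEW2871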
HTR1E antagonist – antagonists of human 5-HT1E serotonin receptor. P28566. CHO 5-HT1E Ga15 NFAT-bla reporter, FRET, antagonist. inhibition, % at 6 µM. hit rate 0.99% among 65,000. AID 571;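 active = inhibition above a set limit, the mean inhibition across every tested compound plus 3 SD, cut at about 29% in these data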;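 note: signal is the 460 over 535 nm emission ratio of beta-lactamase substrate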
5-HT1A blocker – 5-HT1a (human) receptor antagonism; P08908; CHO 5-HT1a Ga15 NFAT-bla reporter, antagonist mode; inhibition, % at 10 µM; hit rate 0.68% among 62,000; AID 612;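 active = inhibition above the mean of all tested compounds plus 3 SD, cut at about 43% in these data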;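 note: receptor stimulated by 5-CT agonist at 100 nM near EC80; beta-lactamase reporter measured by ratiometric fluorescence of a cleavable substrate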
A number is an active result; 0 = inactive; - = not tested or not shown.

SMILES | HTR1E agonist | S1P3 agonist | HTR1A agonist | S1P1 ag-PAM | HTR1E antagonist | 5-HT1A blocker
CC(=O)CC1OC(=O)C(Br)=C1NCc1ccccc1 (configuration not stated) | 0 | 0 | 0 | 0 | 0 | 69
COc1ccccc1N1CCN(C/C=C/c2ccc(N(C)C)cc2)CC1 | 9.7 | 0 | 0 | 0 | 0 | 79
O=C(Nc1ccc(Oc2ccc(NC(=O)c3ccco3)c(NC(=O)c3ccco3)c2)cc1)c1ccco1 | 0 | 0 | 0 | 0 | 0 | 59
CC(C)COP(=O)(c1ccc(N(C)C)cc1)C(O)c1ccccn1 (configuration not stated) | 0 | 0 | 0 | 0 | 0 | 0
Cc1noc(/C=C/c2ccco2)c1S(=O)(=O)N1CCC(C(=O)N2CCc3ccccc3C2)CC1 | 0 | 0 | 0 | 0 | 0 | 0
CC(=O)Oc1ccc2c(c1)c(C(C)=O)c(C)n2C | 0 | 0 | 0 | 0 | 0 | 0
COc1ccc(-c2cc(C(F)F)nc(-n3nc(C)cc3C)n2)cc1 | 0 | 0 | 83 | 0 | 0 | 0
CC1CCN(C(=O)CN2C(=O)c3ccccc3S2(=O)=O)CC1 | 0 | 0 | 38 | 0 | 0 | 0
Cc1cccc(N2C(N)=C(C#N)C(C#N)(C#N)C2c2ccccc2)c1 (configuration not stated) | 0 | 0 | 0 | 0 | 42 | 0
COc1ccccc1-n1c(=O)oc2ccc(Cl)cc2c1=O | 0 | 0 | 0 | 0 | 0 | 0
COc1ccc(S(=O)(=O)N(CCCN2CCCC2=O)Cc2cc3cc(C)c(C)cc3[nH]c2=O)cc1 | 0 | 0 | 0 | 0 | 0 | 0
Cc1noc(C)c1CSc1nc2ccccc2c(=O)n1-c1ccccc1 | 0 | 0 | 0 | 0 | 0 | 0
COc1cc2c(cc1OC)-c1cc(OCc3cccnc3)nc(=O)n1CC2 | 0 | 0 | 0 | 0 | 0 | 0
CCCSC1=C(C#N)C(c2ccc(OC)cc2)C2=C(CC(C)(C)CC2=O)N1 (configuration not stated) | 0 | 0 | 0 | 0 | 49.8 | -
CCCc1ccc(Oc2cn[nH]c2-c2ccc(O)c(C)c2O)cc1 | 0 | 0 | 0 | 58 | 0 | 0
CCn1c(SCC(=O)Nc2cc3oc4ccccc4c3cc2OC)nnc1-c1cccs1 | 0 | 0 | 25 | - | 0 | 0
Cc1nn(Cc2ccccc2)c2sc(C(=O)NCc3cccnc3)cc12 | 0 | 0 | 39 | 0 | 0 | 0
Cc1ccc(-n2c(SCC(=O)N3CCOCC3)nnc2-c2cccnc2)cc1C | 44 | 0 | 0 | 0 | 0 | 0
Cc1cc(NC(=O)CSc2ccc3c(c2)OCCO3)no1 | 0 | 0 | 0 | 0 | 0 | 0
Cc1ccc(NC(=O)CN(C)S(=O)(=O)c2cccc3nsnc23)cc1Cl | 0 | 0 | 0 | 0 | 0 | 0
COC(=O)C(C)Sc1nc2c(c(=O)n1-c1ccccc1)SCC2 (configuration not stated) | 0 | - | 36 | - | 0 | 0
C=CCc1ccccc1OCCCCN1CCCC1 | 10 | 0 | 0 | 0 | 0 | 0
O=C(Cn1cccc1)NCc1cccs1 | 0 | 0 | 0 | 0 | 0 | 0
CCc1nc(Nc2ccc(N3CCN(C(C)=O)CC3)cc2)c2oc3ccccc3c2n1 | 0 | 0 | 0 | 0 | 34 | 0
COc1cc(OC)nc(NC(=O)COC(=O)C2CCCCC2)n1 | 0 | 0 | 91 | 0 | 0 | 0
SMILES | HTR1E agonist | S1P3 agonist | HTR1A agonist | S1P1 ag-PAM | HTR1E antagonist | 5-HT1A blocker
CC(C)OCCCn1c(=NC(=O)c2ccncc2)c(C#N)cc2c(=O)n3ccccc3nc21 | 9.1 | 0 | 37 | 0 | 0 | 0
CCOC(=O)c1c(-c2ccc(C)o2)csc1NC(=O)CSc1nnc(C)s1 | 0 | 0 | 0 | 0 | 0 | 56
Cc1nc(N2CCN(c3ccccc3)CC2)c2c3c(sc2n1)CCC3 | 0 | 0 | 0 | 0 | 0 | 0
O=C(NCc1ccccc1)N1CCn2c(nc3ccccc32)C1 | 0 | 0 | 0 | 0 | 0 | 0
Cc1cccn2c(=O)c3cc(C(=O)N4c5ccccc5CC4C)n(C)c3nc12 (configuration not stated) | 0 | 0 | 0 | 0 | 0 | 0
COc1ccccc1Oc1cc(C#N)c(C#N)cc1-n1nnc2ccccc21 | 0 | 20 | 0 | 0 | 0 | 49
COC(=O)c1ccc(CSc2nc3ccccc3c(=O)n2-c2ccc(OC)c(OC)c2)o1 | 0 | 0 | 0 | 0 | 31 | 0
Cc1cc(C)n(-c2nc(NCc3cccnc3)c3c4c(sc3n2)COC(C)(C)C4)n1 | 0 | 13.1 | 0 | 0 | 0 | 0
CCc1ccc(NC(=O)Cn2c(SC)nc3ccccc32)cc1 | 54 | 0 | 0 | 0 | 0 | 0
CC(c1ccccc1)n1cc(C(=O)NCc2ccncc2)nn1 (configuration not stated) | 0 | - | 0 | - | 0 | 0
CCOc1ccc(-c2nc(-c3ccc(OC)cc3)no2)cc1OCC | 0 | 0 | 0 | 98 | 0 | 0
Cc1noc(C)c1CSc1nc2[nH]ncc2c(=O)n1-c1ccccc1 | 0 | 0 | 0 | - | 52 | 0
COc1ccc(N(CC(=O)NCc2cccs2)S(=O)(=O)c2c(C)nn(C)c2C)cc1 | 0 | 0 | 0 | 0 | 34 | 0
CN1CCN(/C=N/c2c(C#N)cnn2Cc2ccccc2)CC1 | 0 | 0 | 0 | 0 | 0 | 0
COc1cccc(-c2cc(C(F)(F)F)nc(NCc3ccco3)n2)c1 | 0 | - | 0 | - | 0 | 47
N#Cc1cn(-c2ccccc2)nc1-c1ccccc1 | 0 | 0 | 0 | 0 | 34 | 0
COCCCn1c(=N)c(C(=O)NCC2CCCO2)cc2c(=O)n3ccccc3nc21 (configuration not stated) | 0 | 0 | 21 | 0 | 0 | 0
O=C(NCCc1c[nH]c2ccccc12)c1c(Cl)nc2sccn12 | 0 | - | 0 | - | 33 | 0
COc1ccc(N2CCn3c2nc2c3c(=O)n(CCCc3ccccc3)c(=O)n2C)cc1 | 0 | 0 | 0 | 0 | 0 | 0
CCCCOc1ccc(C2(C)CC(=O)NC2=O)cc1 (configuration not stated) | 0 | 0 | 0 | 0 | 0 | 0
Cc1csc2nc(CNC(=O)c3ccco3)cn12 | 11 | 0 | 0 | 0 | 0 | 0
N#CC1=C(N)N(c2ccccc2)C(c2ccco2)C1(C#N)C#N (configuration not stated) | 0 | 0 | 42 | 0 | 0 | 0
Cc1cc(NC(=O)Cn2nc(-c3ccccc3F)ccc2=O)ccc1-n1cnnn1 | 0 | 0 | 0 | 0 | 0 | 0
O=C(CCS(=O)(=O)c1ccc(Br)s1)N1CCc2ccccc21 | 0 | 0 | 0 | 0 | 0 | 0
COC(=O)CCC(=O)c1oc2ccccc2c1N | 0 | 0 | 0 | 0 | 0 | 0
O=C(CSc1nc(-c2cccs2)cc(C(F)(F)F)n1)NCc1ccco1 | 0 | 0 | 0 | 0 | 0 | 0
Cc1nn(Cc2ccccc2)c(C)c1NC(=O)CSc1nc2sc3c(c2c(=O)n1C)CCC3 | 0 | 0 | 0 | 0 | 0 | 0
COc1cc2c(cc1OC)-c1cc(Nc3ccc4c(c3)OCCO4)nc(=O)n1CC2 | 0 | 0 | 0 | 0 | 40 | 0
CCCn1c(=O)c2ccccc2n2c(SCc3c(C(=O)OCC)oc4ccccc34)nnc12 | 0 | 13 | 0 | 0 | 0 | 0
Cn1cc(CC(=O)Nc2cccc(C#N)c2)c2ccccc21 | 0 | - | 0 | - | 0 | 0

Screening data deposited in PubChem BioAssay by The Scripps Research Institute Molecular Screening Center.
